# In PMC7246176 (Nature chemical biology, 2020):
# Read-outs that look alike come from different tables or passages of the source.
# Legend:
# [1] = molecular target: T1, DCLK1-Nluc in HCT116 cells (Homo sapiens, UniProt O15075); test: DCLK1 NanoBRET target engagement assay in HCT116 cells; format: cell-based
# T1 sequence (O15075 1-729 isoform O15075-2): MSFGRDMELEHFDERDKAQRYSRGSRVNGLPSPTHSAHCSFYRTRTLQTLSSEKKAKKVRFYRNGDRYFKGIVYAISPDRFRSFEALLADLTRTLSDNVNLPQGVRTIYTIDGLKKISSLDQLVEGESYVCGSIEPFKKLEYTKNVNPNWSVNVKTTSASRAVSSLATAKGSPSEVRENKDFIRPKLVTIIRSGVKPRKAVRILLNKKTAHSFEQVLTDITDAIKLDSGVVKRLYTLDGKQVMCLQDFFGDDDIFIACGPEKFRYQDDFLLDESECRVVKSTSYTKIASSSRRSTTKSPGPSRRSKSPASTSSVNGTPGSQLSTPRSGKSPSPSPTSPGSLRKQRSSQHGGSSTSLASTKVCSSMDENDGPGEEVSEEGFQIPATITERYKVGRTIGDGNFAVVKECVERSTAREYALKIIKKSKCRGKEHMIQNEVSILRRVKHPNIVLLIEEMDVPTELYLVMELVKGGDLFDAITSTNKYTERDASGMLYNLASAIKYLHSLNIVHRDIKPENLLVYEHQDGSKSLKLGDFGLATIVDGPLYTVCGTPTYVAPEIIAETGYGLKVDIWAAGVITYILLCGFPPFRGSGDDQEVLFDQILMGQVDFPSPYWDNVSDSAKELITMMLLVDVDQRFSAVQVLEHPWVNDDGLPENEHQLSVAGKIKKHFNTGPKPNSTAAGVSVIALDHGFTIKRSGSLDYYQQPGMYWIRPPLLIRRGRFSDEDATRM
# BRD4 = BRD4 (Homo sapiens, UniProt O60885); test: BRD4 AlphaScreen assay; format: binding
# PANFR0172_T4 = test: Patient-derived pancreatic organoid viability, PANFR0172_T4; format: cell-based, human; conditions: read-out: PANFR0172_T4 3D organoid culture IC50
# Summary of the method: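 Patient-derived PDAC organoids were dissociated to single cells and plated at 1000 viable cells/well in complete organoid medium with 10% Matrigel, in ultra-low-attachment 384-well plates. After 24 h, compound was added by digital dispenser, then 7 days incubation. Read-out was CellTiter-Glo 3D luminescence after 1 h shaking at room temperature, normalized to DMSO wells for each culture.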
# DCLK1 = molecular target: T2, DCLK1 (Homo sapiens, UniProt O15075); test: DCLK1 KINOMEscan binding assay
# T2 sequence (O15075 1-740): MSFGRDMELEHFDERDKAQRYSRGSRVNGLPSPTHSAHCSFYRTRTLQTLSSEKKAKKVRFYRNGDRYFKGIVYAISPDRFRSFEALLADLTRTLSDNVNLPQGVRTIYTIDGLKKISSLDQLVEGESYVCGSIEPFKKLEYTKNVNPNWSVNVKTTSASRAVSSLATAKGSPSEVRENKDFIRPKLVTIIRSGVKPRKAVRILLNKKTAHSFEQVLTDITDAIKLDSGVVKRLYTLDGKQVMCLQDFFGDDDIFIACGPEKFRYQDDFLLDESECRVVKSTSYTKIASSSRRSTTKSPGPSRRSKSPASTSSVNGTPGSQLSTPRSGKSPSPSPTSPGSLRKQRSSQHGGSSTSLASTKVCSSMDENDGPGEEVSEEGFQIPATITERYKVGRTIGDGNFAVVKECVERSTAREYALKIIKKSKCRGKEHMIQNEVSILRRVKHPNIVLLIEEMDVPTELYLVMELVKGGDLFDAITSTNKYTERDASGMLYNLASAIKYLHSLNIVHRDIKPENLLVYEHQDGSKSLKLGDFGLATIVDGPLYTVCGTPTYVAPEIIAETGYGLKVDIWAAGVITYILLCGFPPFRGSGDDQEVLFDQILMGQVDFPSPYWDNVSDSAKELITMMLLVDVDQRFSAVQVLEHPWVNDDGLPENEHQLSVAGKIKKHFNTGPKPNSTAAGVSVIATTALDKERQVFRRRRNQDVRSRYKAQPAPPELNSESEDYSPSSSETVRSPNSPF
# PATU-8902 cells [2] = test: Cell viability, ultra-low adherent 3D-spheroid culture, PATU-8902; format: cell-based, human; conditions: read-out: PATU-8902 cells 3D spheroid culture IC50
# Summary of the method: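 PATU-8988T and PATU-8902 cells were plated at 100 cells/well in 50 μL media, either adherent (2D) or in ultra-low attachment spheroid plates (3D), overnight. Test compound was pin-transferred and cells were incubated 120 h. Viability was read by CellTiter-Glo luminescence after 15 min at room temperature. Data were normalized to DMSO-treated wells per cell line and fitted.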
# PATU-8902 cells [3] = test: Cell viability, 2D-adherent monolayer culture, PATU-8902; format: cell-based, human; conditions: read-out: PATU-8902 cells 2D monolayer culture IC50
# Summary of the method: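 PATU-8902 or PATU-8988T cells were plated at 100 cells/well and left overnight to adhere (2D plates) or to form spheroids (ultra-low-attachment 3D spheroid plates). Compound was pin-transferred, then 120 h incubation. Viability by CellTiter-Glo luminescence after 15 min at room temperature, normalized to DMSO-treated wells for each cell line.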
SMILES,IC50 [1],IC50 (BRD4),"IC50 (PANFR0172_T4; Homo sapiens, 168 h)",IC50 (DCLK1),"IC50 (PATU-8902 cells [2]; Homo sapiens, PaTu 8902, 120 h)","IC50 (PATU-8902 cells [3]; Homo sapiens, PaTu 8902, 120 h)","IC50 ([1]; read-out: DCLK1 cellular assay IC50, nanoBRET, HCT116 cells)","IC50 (BRD4; read-out: BRD4 binding assay IC50, AlphaScreen, Table 1)","IC50 (PANFR0172_T4; viability, 7 d, P.R. = partial response)","IC50 (DCLK1; read-out: DCLK1 binding assay IC50, KINOMEscan)","IC50 (PATU-8902 cells [2]; cell viability, 120 h, P.R. = partial response)","IC50 (PATU-8902 cells [3]; cell viability, 120 h)"
COc1cc(N2CCN(C)CC2)ccc1Nc1ncc2c(n1)N(C)c1ccccc1C(=O)N2CC(F)(F)F [DCLK1-IN-1],279 nM,> 10000 nM,> 20 µM,9.5 nM,> 20 µM,> 20 µM,–,–,–,–,–,–
CCOc1cc(N2CCC(O)CC2)ccc1Nc1ncc2c(n1)N(C)c1ccccc1C(=O)N2C [XMD8-92],–,–,–,–,–,–,1150 nM,1570 nM,> 20 µM,1400 nM,> 20 µM,> 20 µM
